To fix the notation:
B1: tRNA (parent)
chain: GUUCCGUUGGCGUAAUGGUAACGCGUCUCCCUCCUAAGGAGAAGACUGCGGGUUCGAGUCCCGUACGGAACG

Variants at the floor of the assay were thinned out.

In the data set the parent is B1. Description: yeast fitness relative to wild type (ratio to wild type); higher = fitter; tRNA-Arg(CCU), competitive growth, 37 C, YPD. In a few lines:
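Gene amplicons from the start population and from each of six end populations were read by 100-nucleotide paired-end sequencing. Those end populations came from pooled Saccharomyces cerevisiae strains carrying tRNA-Arg(CCU) gene variants at the native locus, competed in YPD at 37°C for 24 hours. Fitness relative to wild type was worked out from changes in genotype frequencies. Genotypes needed ≥ 100 starting reads, and estimates < 0.5 were set to 0.5.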
For the variant GUUCCGUUGGCGUAAUGGUAACGCGUCUCCCUCCAAAGGAGAAGACUGCGCGUUCGUGUCCCGUACGGAACG, the yeast fitness was 0.539. In the case of GUUACGUUGGCGUAGUGGUAACGCGUCUCCCUCCUAAGGAGAAGACUGCGGGUUCCAGUCCCGUACGGAACG it was 0.583. Then GUUCCGUUGGCGUAAUGGUAACGCGUCUCCCUCCUAACGAGAAGACUGCGGGUUCGAGUCACGUACGGAACG, with 0.608. In the case of GUACCGUUGGCGUAAUGGUUACGCGUCUCCCUCCUAAGGAGAAGACUGCGGGUUCGAGUCCCGUACGGAACG it was 0.834; in that of GUUCCGUUAGCGUAAUGGUAACGCGUCUCCCUCCUAAGGAGAAGACUGCGGGUUCGGGUCCCGUACAGAACG, 0.558; in that of GUUCCGUUGGCGUAAUGGUGACGUGUCUCCCUUCUAAGGAGAAGACUGCGGGUUCGAGUCCCGUACGGAACG, no more than 0.5. Consider GAUCCAUUGGCGUAAUGGUAACGCGUCUCCCUCCUCAGGAGAAGACUGCGGGUUCGAGUCCCGUACGGAACG, for which the yeast fitness was determined as 0.666. For the variant GUUCCGUUAGCGUAAUGGUAACGCGUCUCCCUCUUAAGGAGAAGAAUGCGGGUUCGAGUCCUGUAUGGAACG, the yeast fitness is no more than 0.5. Then GUUCCGAUGGCGUAAUGGUAACGCGUCUCCCUCCUAACGAGAAGACUGCGGGUUCGAGUCCCGUACGGAGCG, with no more than 0.5; and GAUCCGUUGGCGUAAUGGUAACGCGUCUCCCUCCUAAGGAGAAGACUGCGGGUUCGAGUCCCGUACGUAACG, with 0.773; and GUUCCGUUAGCGUAAUGGUAACGCGUCUCCCUCUUAAGGAGAAGACUGAGGAUUCGAGUCCCGUACGGAACG, with no more than 0.5. In the case of GUAACGUUGGCGUAAAGGUAACGCGUCUCCCUCCUCAGGAGAAGACUACGGGUUCGAGUCCCGUACAGAACG it was no more than 0.5. In the case of GUUCCGUUGGCGUGAUGGUAACGCGUCUCCCUCCUAAGGAGAAGACUGCGGGUUCGAGUCCCGUACCGAACG it was 0.763; in that of GGUUCGUUGGCGUAAUGGUAACGCGUCUCCCUCCUAAGGAGAAGACUGCGGGUUCGAGUACCGUACGGAACG, no more than 0.5.

GUUCCGUUGGCGUAAUGGUAACGCGUCUCCCUCCUAAGGAGAACACUGCGGGUUCGAGUCCGGUACGAAACG: the yeast fitness is no more than 0.5. GUUCCGUUGGCGUAAUGGUAGCGCGUCUCGCUCCUAAGGAGAAGACUGCGGGUUCGAGUCCCGUACGGAACG: the yeast fitness is 0.784.

For the variant GUUCCGUUGGCGUAAUUGUAACGCGUCUCCCUCCUAAGGAGAAGACUGCGGGUUCGAGUCCCGUACGGCGCG, the yeast fitness was 0.643.

Take GUUCCGUUGGAGUAACGGUAACGCGUCUCCCGCCUAAGGAGAAGACUGUGGGUUCAAGUCCCGUCCGGAACG: the yeast fitness was no more than 0.5. In the case of GUUCGGUUGCCGUAAUGGUAACGCGUCUCCCUCCUAAGGAGAAGACUGCGGGUUCGAGUCCCGUACGGAACG, the yeast fitness was found to be 0.651. In the case of GUUCCGUUGGCGUAAUGGUAACGCGUCUCCAUCAUACGGAGAAGACUGCGGGUUCGAGUCCCGUACGGAACG it was 0.6; in that of GUUCCGUUGGCGUAAUGGUACCGCGUCUACCUCCUAAGGAGAAGACUGCGGAUUCGAGUCUCGUACGGAACG, no more than 0.5. In the case of GUUCCGUUGGCGUAAUGGUCACGCGUCUCCCUCCUAAGGAGAAGACGGCGGGUUCGAGUGCCGUACGGAACG it was no more than 0.5.

As for GUUUCGUUGGCGUAAUGGUAACACGUCUCCCUCCUAAGGAGAAGACUGCGGGUUCGAGUCCCGUACGGAACG, the yeast fitness turned out to be 0.783.

On to GUUCCGUUGGCGUAAUGGUGAGGCGUCUCCCUCCUAAGGAGAAGACUGCGGGUUCAAGUCCCGUACAGAACG, for which the yeast fitness is no more than 0.5. Then GUUCCGUUGGCGUAAUGGUACCGCGUCUCUGUUCUAAGGAGAAGACUGCGGGUUCGAGUCACGUACGGAACG, with no more than 0.5; and GUUCCGUUGGCGUACUGGUAACGCGUCUCCCUCCUAAGGAGAAGACUGCGGGUUCGAGUGCCGUACGGAACG, with 0.612. For GUUACGUUGGCGUAACAGUAACGCGUCUCCCUCCUAAGGAGAAGACUGCGGGUUCGAGUCCCGUACGGAACG, the yeast fitness amounted to 0.567. For GUUCCGUUGGCGUAAUGGUAACGCGUCUCCCUCCUAAGGAGAAGACUGCGGGUUUGACUCCCGUACGGUACG, the yeast fitness was determined as 0.537. Then GUUCCGUUGACGGAAUGGUAACGCGUCUCCCUCCUAAGGAGAUGACUGCGGGCUCGAGUCCCGUACGGAACG, with no more than 0.5; and GUUCCGUUGGCGUAAUGGUAACGCGUCUCCCUCCUAAGGAGAAGACUGCGGGUUCGAAUCGCGUACGGAUCG, with 0.749. Then GGUCCAUUGGCGUAAUGGUAACGCGUUUCCCUCCUUAGGAGAAGACUGCGGGUUCGAGUCCCGUACGCAACG, with no more than 0.5; and GGUCCGUUGGCGUAAUGGUAACGCGUUUCCCUCCUACGGAGAAGACUGCGGAUUCGAGUCCCGUACAGAACG, with no more than 0.5; and GUUGCGUUGGCGUAAUGGUAUCGCGUCUCCCUCCUAAGGAGAAGACUGUGGGUUCCAGUCCCGUACGGAACG, with no more than 0.5.

On to GUUCCGUUGGCAUAAUGGUACCGCGUCUCCCUCCGAAGGAGAAGACUGCGAGUUCGAGUCCCGUACGGAACG, for which the yeast fitness is no more than 0.5.

Take GUUCCCUUGGCGUGAUGGUAACGCGUCUCCCUCCUAAGCAGAAGACUGCGGGUUCGAGUCCCGUACGGAACG: the yeast fitness was no more than 0.5.

For the variant GUUCUGUUGGCGUAAUGGUAACGCGUCUCCCUCCUAAGGAGAAGACUGCGGGUUCGACUCCCGUACGAAACG, the yeast fitness was determined as 0.513.

Regarding GUUCCGUUGGCGUAAUGGUAACGCGUCUCCCUUCUAAGGAGAAGACUGUGGGUUCGAGUCCCGUACGGUACG, the yeast fitness was determined as 0.564. Then GUUCCAUUGGCGUAAUGGUAACGCGUCUUCCUCCUAAGGAGAAGACAGCGAGUUCGGGUCCCGUACGGAACG, with no more than 0.5. Consider GUUCCGUUGGUGUAAUGGUAACGCGUCUGCCUCCUUAGGAGAAGACUGCGGGUUCGAGUCCCGUAAGGAACG, for which the yeast fitness was no more than 0.5. As for GUUCCGUUGGCGUAAUGGUAACGCGUCUCCCUCCUAAGGAGAAGACUGCGGGUUCGAGUCCCGGAUGGAACG, the yeast fitness worked out at 0.669. In the case of GUUCCGUUGGCGUAAUGGUAAGGCGUCUCCCUGCUAAGGAGAAGACUGCGAGUUCGAGUCCCGUACGGAACG it was no more than 0.5; in that of GUUCCGUUGGCGUAAUGGUAACGCGUCUCCCUCCUUAGGAGAAGACCGCGGCUUCGAGUCCCGUACGGAACG, no more than 0.5. Then GUUCCGUUGGCGUAAUGGUAACGCGUCUCCCUCCUAAGGGGAAGACUGCGGAUGCGAGUCUCGUACGGAACG, with no more than 0.5; and GAUCCGUUGGCGUAAUGGUUACGCGUCUCACUCCUUAGGAGAAGACUGCGGGUUCGAGUUCCGUACGGCACG, with no more than 0.5. Then GUUCCGUUGACGUAAUGGUGACGCGUCUUCCUCCUAAGGAGAAGACUGUGGGUUCAAGUCCCAUACGGAACG, with no more than 0.5; and GUUCCCUUGGCGUAAUGGUAACGCGUGUCCCUCCUAAGGAGAAGACUGCGGGUUCGAGUCCCGUACGGAACG, with 0.567; and GUCCCGUUGGCGUAAUGGUAACGCGUCUCGCUCCUAAGGAGAAGACUGCGGAUUCGAGUCCCGUACGGAUCG, with 0.641.

In the case of GUUCCGUUGGCGUAAUGGUAAUGCGUCUCCCUCCUCAGGAGAAGACUGCGGGUUCGAGUCCCGUAAGGAACG, the yeast fitness is no more than 0.5. Then GUUCCGUUGGCGUGAUGGUAACGCGUGUCCCUCCUAAGGAGAAGACUGCGGGUUCGAGUCUCGUACGGAACG, with no more than 0.5; and GUUCCGUUGGCGUAAUGGUAAAGCGUCUCCUUCCUAAGGAGAAGACUGCGGGUUCGAGUCCCGUACGCAACG, with 0.561; and GUUCCCUUGGCGUAAUAGGAACGCGUCUCCCUCCUAAGGAGAAGACUGCGGGUUCGAGUCCCGUACGGUACG, with no more than 0.5. In the case of GUUCGGUUGGCGUAAUGGUAACGCGUCUCCCUCCUAAGGAGAAGACAGCGGAUUCGAGUCCCGUACGCAACG it was no more than 0.5.

GUUCCGUUGGCGUAAUGGUAACGCGUCUCCCUACUAAGCAGAAGACUGUGGGUACGAGUCCCCUACAGAACG: the yeast fitness was no more than 0.5. As to GGUCCGUUGGCGUAAUGGUAACGCGUCUCCCUCCUAAGGAGAAGACUGGCGGUUCGAGUCCCGUACGGAACG, the yeast fitness was 0.536. In the case of GUACCGUUGGCCUAAUGGUACCGCGUCUCCCUCCUCAGGAGAAGACUGCGGGUUCGAGUCCCGUACGCAACG it was no more than 0.5. Then GUUCCGUUGGCGUAAUGGUAACGCGUCUGCCUCCUAAGGAGAAGACUGCGGGUUAGAGUCCCGACCGGAACG, with no more than 0.5; and GUUCCAUUAGCGUAAUGGUAUCGCGUCUCCGUCCUAAGGAGAAGACUGCGGGUUCGAGUCCCGUACGGAACG, with no more than 0.5. Then GUUCCGUUGGCGUAAUGGUAACGCGUCUCCCUCCUAAGGAGAAGACUGCGGGUCGGAGUCCCGUACGGAACG, with 0.654.

With GUUCCGUUGGCGUAAUAGUAACGCGUCUCUCUCCUAAGGAGAAGACUGCGGGUUCGAGUCCCGUACGGAACG, the yeast fitness was determined as 0.82. Then GUUCCGUUGGCGUAAUGGUAUCGCGUCUCCCUCCUUAGGAGAAGACUGUGGCUUCGAGUCCAGUACAGAACG, with 0.616. Then GUUCCGUUGGCGUAAUGGUAACGCGUCUCCCUACUAAGGAGAAGACUGCGGGUUCCAGUCCCGUACGGAACG, with 0.634; and GUUCCGUUGGCGUAAGGGUAACGGGACUCCCUCCUAAGGAGAAGACUGCAGGUUCGAGUCCCGUACGGAACG, with 0.581. Then GUUCCGUUGGAGUAAUGGUAACGCGUCUCCCUCCUAAGGAGAAGACUGCGGGUUCGAGUCUCGUGCCGAACG, with no more than 0.5; and GUUCCGUUGGCGUAGUGGUCACGGGUCUCCCUCCUAAGGACAAGAAUGCGGGUUCGAGUCCGGUACGGAACG, with no more than 0.5; and GUACCGUUGGCGUAAUGGUAACGCGUCUCCCUCCUAAAGAGAAGACUGCGGGUUCGAGUCCCGUAUGGAACG, with no more than 0.5. Regarding GUUCCGUUGGCGUAAUGGUAACGCGUCUCCCUCCUGAGGAGAAGACUGCGGGUUAGAGUCCCGUAAGGAACG, the yeast fitness was no more than 0.5. Then GUUCCGUUGGCGUAAAGGUAACGCGUCUCCCUCCUAAGGAGAAGCCUGCGGGUUCGAGUCCCGUGCGGAACG, with no more than 0.5. Then GUUCCGUUGGCGUAAUGGUAACGCGUCUCCAUCCUAAGGAGAGGACUGCAGGUUCGUGUCCCGUACGGAACG, with 0.768. In the case of GUUCCGAUGGCGUAAUGGUAAAGCGUCUACCUCCUAAGGAGAACACUGCGGGUUCGAGUCCCGUACGGAACG, the yeast fitness was no more than 0.5.

Consider GUUCCGUUGGAGUAAUGGUAACGCGUCUCUCUCCUAAGGAGAAGACUGGAGGUUCGAGUCCCGAACGGAACG, for which the yeast fitness was no more than 0.5. Then GUUCCAUUGGCGUAAUGGUUACGCGUCUCCCUCCUAAGGAGAAGACUGCGGGAUCGAAUCCCGUACGGAACG, with 0.538; and GUUCCGUUGGCGUAAUGGUAACGCGUCUCCCUCAUAAGGAGAAGACUGCGGGUUCGAGUCCCGUACGGAUCG, with 0.924.

For the variant GUUCCGUUGGCCUAAUGGUAACGUGUCUCCCUCCUAAGGAGUAGAAUGCGGGUUUGAGUCGCGUACGGCACG, the yeast fitness was no more than 0.5. In the case of GUUCCGUUGGUGUAAUGGUAACGCGUCUCCGUCGUAAGGAGAUGACUGCGGGUUCGAGUCCCGUACGGCACG it was no more than 0.5. Then GUUCCGUAGGCGUCAUGGUAACGCGUCUCCAUCCUAAGGACAAGACUGAGGGUUCAAGUCCCGUACGGAACG, with 0.668.
